Compound activity deposited in PubChem BioAssay by several laboratories.
DNMT1 inh = DNMT1 (human) enzyme inhibition; inhibition (reported as % activation of signal), % at 10 µM; 360,000 compounds, 0.83% hits; P26358; DNMT1 molecular beacon, Hinp1I cleavage, fluorescence; in the data active = inhibition above about 50%
Scp1 inh = blocks human Scp-1 phosphatase activity. Q9GZU7. inhibition, % at 20 µM. Recombinant Scp1, phosphopeptide, malachite green phosphate absorbance. AID 493091. 340,000 compounds, 0.88% hits;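 active = inhibition above about 50% at 20 µM, limit read from the data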
Target sequence (Q9GZU7 76-261 limits assumed): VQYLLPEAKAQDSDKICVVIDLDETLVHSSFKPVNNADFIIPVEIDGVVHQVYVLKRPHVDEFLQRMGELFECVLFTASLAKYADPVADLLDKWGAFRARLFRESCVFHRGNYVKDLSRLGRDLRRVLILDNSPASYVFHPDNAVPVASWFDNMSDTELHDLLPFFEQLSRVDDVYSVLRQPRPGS
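Test system: SCP-1 phosphatase catalytic domain, residues 76-261 | Compound dosing: One concentration, 20 µM, with 1.0% DMSO | Schedule: 45 min room-temperature reaction, 5 min colour, 30 min stabiliser | Detection: Absorbance at 630 nm | Read-out basis: % inhibition of SCP-1 phosphate liberation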
SUMO1-SIM PPI = alters human SUMO1 binding to SIM partners. inhibition, % at 20 µM. SUMO1 binding to a labelled peptide, TR-FRET, 1 h. AID 602429. 360,000 compounds, 0.33% hits; in the data active = inhibition above about 37%
Target sequence (P63165 whole entry, looked up): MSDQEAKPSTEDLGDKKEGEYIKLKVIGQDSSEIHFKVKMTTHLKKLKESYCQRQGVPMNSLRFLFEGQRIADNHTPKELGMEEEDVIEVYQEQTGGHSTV
LMPTP inh = LMPTP (human) inhibition. P24666. recombinant LMPTP-A, OMFP fluorogenic substrate, fluorescence intensity. inhibition, % at 20 µM. 360,000 compounds, 0.22% hits;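 active = compounds that cut the enzyme signal by at least half of the control window in the single-dose screen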
Target sequence (P24666 whole entry, looked up): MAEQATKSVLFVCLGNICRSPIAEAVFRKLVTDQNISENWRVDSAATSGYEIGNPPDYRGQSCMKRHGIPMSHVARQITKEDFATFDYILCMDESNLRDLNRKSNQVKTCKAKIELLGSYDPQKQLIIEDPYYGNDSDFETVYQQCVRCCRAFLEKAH
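Test system – LMPTP-A phosphatase enzyme · Quantity – 0.625 nM LMPTP-A final · Reagent – OMFP substrate, 400 µM final · Dosing – one test concentration per compound, 20 µM, with 3% DMSO overall · Timing – 50 min enzyme reaction at room temperature, protected from light · Detection – fluorescence intensity · Controls – substrate-only low control, DMSO enzyme-plus-substrate high control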
STEP inh = STEP (human) phosphatase inhibition. recombinant STEP, OMFP fluorogenic substrate, fluorescence. P54829. inhibition, % at 20 µM. 360,000 compounds, 0.25% hits. AID 588621;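 active = inhibition at 20 µM, scaled per plate between control wells, above about 37%, limit read from the data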
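Material: STEP (striatal-enriched tyrosine phosphatase) enzyme, cell-free | Medium: 50 mM Bis-Tris pH 6.0 with 2.5 mM DTT and 0.005% Tween 20 | Read-out: Percent inhibition scaled to no-enzyme and uninhibited-enzyme controls, plate-pattern corrected | Signal: Fluorescence read at 480 nm ex / 540 nm em | Times: 20 min reaction, room temperature, in the dark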
GRK2 inh = blocks RNA aptamer binding to human GRK2; P25098; bead flow cytometry, FAM-aptamer displacement from GRK2; inhibition of aptamer binding, % at 10 µM; 330,000 compounds, 0.59% hits; AID 488847;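 active = inhibition of aptamer binding above 40%, roughly 3 SD of noise, on plates passing a quality check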;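 note: median bead fluorescence of bound FAM aptamer so fluorescent compounds give negative values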
Large screens that a line does not name were inactive. A selection: hits, their analogues and other compounds. The true share with any hit is near 2.2%.

CCN1C(=O)[C@@H]2Cc3c([nH]c4ccccc34)C(c3cc(OC)c(OC)c(OC)c3)N2C1=S (stereo partly specified)	none
CCOc1ccc(/C=C/C(=O)c2ccccc2)cc1	none
CC1CCCC(C)N1C(=O)COC(=O)/C=C/c1ccco1 (stereo unspecified)	none
Cn1cc([C@]2(O)C(=O)Nc3ccc(OC(F)(F)F)cc32)c2ccccc21	none (no result: DNMT1 inh, Scp1 inh, STEP inh, GRK2 inh)
CN=c1scc(C)n1/N=C/c1ccc(O)cc1	none
O=C(O)c1ccc(N2Cc3ccccc3C2)cc1O	Scp1 inh 71
CCCCN1CC(N2CCN(CCN(C)C)CC2)CS1(=O)=O (stereo unspecified)	none (no result: Scp1 inh, GRK2 inh)
CCn1c(SCC(=O)Nc2cccc(NC(C)=O)c2)nnc1-c1ccco1	none
O=C(Nc1ccc(C2=NCCN2)cc1)c1ccc(C(=O)Nc2ccc(C3=NCCN3)cc2)c(Cl)c1	SUMO1-SIM PPI 87, LMPTP inh 59
CC(=O)N(C)/C=C1\Sc2ccccc2C1=O	none
COC(=O)c1sc(NC(=S)NC(=O)c2ccccc2F)nc1C	LMPTP inh 72.6
CN(Cc1ccccc1)C(=O)c1ncn2c1c(=O)[nH]c1cccnc12	none (no result: Scp1 inh, GRK2 inh)
O=C(Cn1cc2c(n1)CCCC2)NC1CCCCCC1	none
N#Cc1c(N2CCCC(O)C2)nc(N)c2c(N)nc3c(c12)CC(=O)N3C12CC3CC(CC(C3)C1)C2 (stereo unspecified)	DNMT1 inh 83.7, SUMO1-SIM PPI 56.5, LMPTP inh 48.8
CCN=C1S/C(=C/c2ccc(-c3ccc(Cl)cc3C(=O)O)o2)C(=O)N1CC	none
C=CC(=O)Nc1cccc(Oc2ccnc3[nH]ccc23)c1	SUMO1-SIM PPI 57, STEP inh 54 (no result: GRK2 inh)
CCC(COC)Oc1cc(NCc2ccccc2)c2ncn(C(C)C)c2c1 (stereo unspecified)	DNMT1 inh 54
CC1(OC(=O)c2cccs2)C(=O)C=C2C=C3CCCN3C=C2C1=O (stereo unspecified)	DNMT1 inh 100, Scp1 inh 55
CCCCn1c(N)c(N(CCC(C)C)C(=O)c2cc(-c3ccco3)nc3ccccc23)c(=O)[nH]c1=O	Scp1 inh 61
COc1cc(/C(C)=N/N2CCN(c3ccccc3OC)CC2)ccc1O	none
Cc1nc2cc(NC(=O)c3ccc(Br)s3)ccc2s1	STEP inh 41
CCOC(=O)CSc1nc2nc(Cl)c(Cl)nc2[nH]1	none (no result: Scp1 inh, GRK2 inh)
COc1cc(N=c2ssnc2Cl)cc(OC)c1OC	LMPTP inh 57
O=C(CCc1ccccc1)NCc1ccccc1	none
C/C=C/C=C\C(=O)Nc1cccc(C2=NOC3(C2)C[C@H](C(N)=O)N(C(=O)CC#N)C3)c1 (stereo partly specified)	Scp1 inh 67, SUMO1-SIM PPI 71
COc1ccc(Nc2ncnc3ccccc23)cc1	none
CN(C)S(=O)(=O)c1ccc(C(=O)OCC(=O)c2ccc3c(c2)NC(=O)CO3)cc1	LMPTP inh 57
COc1cc([C@H]2c3[nH]c4ccccc4c3C[C@H]3C(=O)N4[C@@H](c5cc(OC)c(OC)c(OC)c5)c5[nH]c6ccccc6c5C[C@H]4C(=O)N23)cc(OC)c1OC	DNMT1 inh 52
Cc1nc(N)sc1-c1csc(Nc2ncccn2)n1	SUMO1-SIM PPI 93, STEP inh 64 (no result: GRK2 inh)
CC(=O)N1c2ccc(S(=O)(=O)N3CCC(C(=O)Nc4cccc(Cl)c4)CC3)cc2CC1C (stereo unspecified)	GRK2 inh 85
CCC/C(C#Cc1ccc(N(C)C)cc1)=C1/c2ccccc2C(=O)N1c1ccccc1	Scp1 inh 57
Cc1c(O)nc2sc3ccccc3n2c1=O	none (no result: DNMT1 inh, Scp1 inh, SUMO1-SIM PPI, LMPTP inh, STEP inh)
Cc1ccc(NC(=O)CCSc2nnc(C)o2)cc1	none
